Test results taken from ChEMBL document CHEMBL3243989, “Antibacterial N-[omega, omega'-bis(alicyclic and aryl)-sec-alkyl]poly(methylene)triamine and -tetramine hydrochloride salts” (J Med Chem, 1979).
Calls of active or inactive are those of the source. The calls are words filed in the database; no cut-off is given here.

What was measured:
[1] = Metal chelate stability constant of the compound assessed as copper ion complex formation; assay type: physicochemical
[2] = Lipophilicity, log P of the compound; conditions: octanol/water
Streptococcus pyogenes = test: Antibacterial activity against Streptococcus pyogenes assessed as growth inhibition at 2 to 8 ug/mL; assay type: functional, organism-based
Proteus vulgaris = test: Antibacterial activity against Proteus vulgaris MB838 assessed as growth inhibition at 200 ug/mL; assay type: functional, organism-based
Klebsiella aerogenes = test: Antibacterial activity against Klebsiella aerogenes MB1503 assessed as growth inhibition; assay type: functional
Outline: (§1)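 MIC (µg/mL) by in vitro growth inhibition in an assay system at pH 7.4. Tetracycline was run routinely to check medium, incubation conditions and inoculum virility.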

Escherichia coli = test: Antibacterial activity against Escherichia coli MB2884 assessed as growth inhibition; assay type: functional; outline: as §1
[3] = test system: Bordetella bronchiseptica; test: Antibacterial activity against Bordetella bronchiseptica MB905 assessed as growth inhibition; assay type: functional; outline: as §1
[4] = test system: Corynebacterium pseudodiphtheriticum; test: Antibacterial activity against Corynebacterium pseudodiphtheriticum assessed as growth inhibition at 2 to 8 ug/mL; assay type: functional, organism-based
Staphylococcus aureus [5] = test: Antibacterial activity against Staphylococcus aureus MB2865 assessed as growth inhibition; assay type: functional; outline: as §1
Pseudomonas aeruginosa [6] = test: Antibacterial activity against Pseudomonas aeruginosa MB2245 assessed as growth inhibition; assay type: functional; outline: as §1
Bacillus subtilis = test: Antibacterial activity against Bacillus subtilis MB964 assessed as growth inhibition; assay type: functional; outline: as §1
Pseudomonas aeruginosa [7] = test: Antibacterial activity against Pseudomonas aeruginosa MB418 assessed as growth inhibition; assay type: functional; outline: as §1
Pasteurella multocida = test: Antibacterial activity against Pasteurella multocida MB7 assessed as growth inhibition at 2 to 8 ug/mL; assay type: functional, organism-based
[8] = test system: Bordetella bronchiseptica; test: Antibacterial activity against Bordetella bronchiseptica MB3551 assessed as growth inhibition; assay type: functional; outline: as §1
Staphylococcus aureus [9] = test: Antibacterial activity against Staphylococcus aureus MB108 assessed as growth inhibition; assay type: functional; outline: as §1
Salmonella = test: Antibacterial activity against Salmonella schottmuelleri MB2837 assessed as growth inhibition; assay type: functional; outline: as §1
[10] = test system: Corynebacterium pseudodiphtheriticum; test: Antibacterial activity against Corynebacterium pseudodiphtheriticum assessed as growth inhibition at 15 ug/mL; assay type: functional, organism-based

logP [2] | Structure (SMILES) | log K [1] | growth inhibition (GI) (Streptococcus pyogenes) | growth inhibition (GI) (Proteus vulgaris) | MIC (Klebsiella aerogenes) [µg/mL] | MIC (Escherichia coli) [µg/mL] | MIC [3] [µg/mL] | growth inhibition (GI) [4] | MIC (Staphylococcus aureus [5]) [µg/mL] | MIC (Pseudomonas aeruginosa [6]) [µg/mL] | MIC (Bacillus subtilis) [µg/mL] | MIC (Pseudomonas aeruginosa [7]) [µg/mL] | growth inhibition (GI) (Pasteurella multocida) | MIC [8] [µg/mL] | MIC (Staphylococcus aureus [9]) [µg/mL] | MIC (Salmonella) [µg/mL] | growth inhibition (GI) [10]
– | NCCCNCCCN [NORSPERMIDINE] | 14.2 | – | – | – | – | – | – | – | – | – | – | – | – | – | – | –
-0.82 | NCCNCCNCCN [TRIENTINE] | – | – | – | – | – | – | – | – | – | – | – | – | – | – | – | –
– | NCCNCCCNCCN | 23.9 | – | – | – | – | – | – | – | – | – | – | – | – | – | – | –
– | CC1(C)C2CCC(C2)C1CCC(CCC1C2CCC(C2)C1(C)C)NCCNCCNCCCN.Cl (stereo not drawn) | – | Active | inactive | 10 | 10 | 6 | inactive | 6 | 60 | 6 | 60 | Active | 30 | 20 | 6 | –
– | CC(C)C1CCC(CCC(CCC2CCC(C(C)C)CC2)NCCCNCCCN)CC1.Cl (stereo not drawn) | – | Active | inactive | 50 | 50 | 10 | inactive | 40 | 60 | 6 | 60 | Active | 10 | 20 | 20 | –
– | CC1(C)C2CCC(C2)C1CCC(CCC1C2CCC(C2)C1(C)C)NCCN(CCN)CCN.Cl (stereo not drawn) | – | Active | inactive | 8 | 8 | 4 | inactive | 8 | 8 | 4 | 50 | Active | 4 | 4 | 4 | –
– | Cl.NCCCNCCCNC(CCCCC1CCCCC1)CCCCC1CCCCC1 | – | Active | inactive | 20 | 20 | 4 | inactive | 20 | 15 | 8 | 10 | Active | 4 | 10 | 6 | –
– | CC(C)(C)c1ccc(CCCC(CCCc2ccc(C(C)(C)C)cc2)NCCCNCCCNCCCN)cc1.Cl | – | Active | inactive | > 200 | > 200 | 20 | – | 20 | 100 | 10 | 80 | Active | 30 | 30 | 15 | Active
– | CC1(C)C2CCC(C2)C1CCC(CCC1C2CCC(C2)C1(C)C)NCCCNCCCNCCCN.Cl (stereo not drawn) | – | Active | inactive | 30 | 10 | 2 | inactive | 8 | 8 | 2 | 8 | Active | 2 | 15 | 6 | –
– | Cl.NCCNCCNC(CCC1CCCCC1)CCC1CCCCC1 | – | Active | inactive | 8 | 10 | 4 | inactive | 15 | 100 | 4 | 100 | Active | 4 | 4 | 2 | –
– | Cl.NCCNCCNCCNC(CCCC1CCCCC1)CCCC1CCCCC1 | – | Active | inactive | 6 | 10 | 6 | inactive | 15 | 30 | 4 | 30 | Active | 4 | 6 | 6 | –
– | Cc1ccc(C(C)(C)C)cc1CCCC(CCCc1cc(C(C)(C)C)ccc1C)NCCCNCCCNCCCN.Cl | – | Active | inactive | 200 | 100 | 8 | inactive | 8 | 50 | 6 | 40 | Active | 8 | 20 | 8 | –
– | Cl.NCCCNCCCNC(CC1CCCCC1)CC1CCCCC1 | – | Active | inactive | 8 | 40 | 4 | inactive | 40 | 40 | 10 | 60 | Active | 6 | 30 | 4 | –
– | Cl.NCCCNCCCNC(CCC1CCCCC1)CCC1CCCCC1 | – | Active | inactive | 6 | 15 | 2 | inactive | 10 | 15 | 2 | 30 | Active | 2 | 2 | 2 | –
– | Cc1ccc(CCC(CCc2ccc(C)cc2)NCCCNCCCN)cc1.Cl | – | Active | inactive | 15 | 50 | 4 | inactive | 50 | 40 | 4 | 60 | Active | 6 | 30 | 10 | –
– | CC1(C)C2CCC(C2)C1CCC(CCC1C2CCC(C2)C1(C)C)NCCCNCCNCCCN.Cl (stereo not drawn) | – | Active | inactive | 15 | 30 | 4 | inactive | 8 | 15 | 4 | 30 | Active | 4 | 4 | 4 | –
– | CC1(C)C2CCC(C2)C1CCC(CCC1C2CCC(C2)C1(C)C)NCCCNCCCN.Cl (stereo not drawn) | – | Active | inactive | 4 | 8 | 4 | inactive | 10 | 10 | 4 | 8 | Active | 4 | 4 | 4 | –
– | Cl.NCCNCCNCCNC(CCC1CCCCC1)CCC1CCCCC1 | – | Active | inactive | 15 | 20 | 6 | inactive | 30 | 30 | 6 | 40 | Active | 4 | 6 | 4 | –
